# ABHD5-PLIN5 inh – blocks binding of human ABHD5 to perilipin-5. inhibition, % at 4 µM. Split G. princeps luciferase complementation, luminescence, 4 h. hit rate 0.78% among 360,000. Q00G26+Q8WTS1. AID 602281;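 active means inhibition above the mean inhibition across every tested compound plus 3 SD, cut at about 22% in these data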
# Rin1-Abl PPI inh – human Rin1-Abl interaction inhibition; inhibition, % at 7.35 µM; P00519+Q13671; TR-FRET Rin1/Abl binding, biochemical; hit rate 0.4% among 360,000; in the data active means inhibition above about 5%, passing the limit was not always enough
# NadD block – NadD (S. aureus) enzyme inhibition; purified NadD enzyme, colorimetric absorbance read-out; inhibition, % at 20 µM; hit rate 0.78% among 360,000; AID 602399; in the data active means inhibition above about 26%
# Rpn11 inh – blocks the human proteasome subunit Rpn11. hit rate 0.59% among 360,000. O00487. inhibition, % at 20 µM. human 26S proteasome, Ub4-pepOG fluorescence polarization; 20S core pre-blocked with epoxomicin;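 active means inhibition at 20 µM, scaled to each plate's controls, above about 33%, limit read from the data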
# XiGFP reactiv – activators of X-chromosome reactivation in mouse fibroblasts; activation, % at 7.58 µM; XiGFP mouse fibroblasts, % GFP-positive cells imaging, 3 d; cells co-treated with 5-aza-dC sensitizer; scaled so ellipticine positive control = 100%; hit rate 0.055% among 360,000;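 active means mean normalized replicate activation at least 10% and every replicate at or above 10%; inconclusive means only one of the two criteria met; inactive means mean below 10% and not all replicates reach 10%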
#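 material = 68-5-11 XiGFP fibroblast line | medium = DMEM plus 5-aza-dC sensitizer | schedule = 3 days compound exposure | benchmarks = positive control ellipticine, 6 µM final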
# ABHD5 PLIN5 conf – ABHD5-PLIN5 interaction inhibition, confirmed. inhibition, % at 4 µM. hit rate 67% among 2,200. biochemical ABHD5-PLIN5 interaction, luminescence. shares compounds with ABHD5-PLIN5 inh; in the data active means inhibition above about 23%
# HNF4 counter – counter-screen for ABHD5-PLIN5 inhibitors: HNF4 split-luciferase | inhibition, % at 4 µM | HNF4 dimerization, luminescence, biochemical | shares compounds with ABHD5-PLIN5 inh | hit rate 77% among 2,200;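 active means mean inhibition across replicate wells exceeding the computed hit threshold, cut at about 13% in these data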;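 further: light from luciferase halves that rejoin when HNF4 fusion proteins dimerize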
# Target sequence (P41235 whole entry, looked up, the tested form may be a part): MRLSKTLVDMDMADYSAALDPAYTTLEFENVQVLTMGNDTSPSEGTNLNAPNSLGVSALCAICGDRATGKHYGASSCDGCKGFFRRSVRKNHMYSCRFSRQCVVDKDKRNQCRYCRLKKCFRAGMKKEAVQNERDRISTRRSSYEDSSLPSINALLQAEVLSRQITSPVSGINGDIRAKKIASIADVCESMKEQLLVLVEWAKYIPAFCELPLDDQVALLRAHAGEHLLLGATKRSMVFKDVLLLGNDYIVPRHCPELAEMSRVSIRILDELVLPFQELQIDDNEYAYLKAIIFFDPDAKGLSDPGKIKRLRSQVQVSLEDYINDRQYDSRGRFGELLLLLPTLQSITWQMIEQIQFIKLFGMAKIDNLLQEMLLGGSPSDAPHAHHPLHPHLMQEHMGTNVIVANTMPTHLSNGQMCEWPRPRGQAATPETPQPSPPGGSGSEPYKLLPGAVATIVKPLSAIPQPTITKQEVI
# Numbers stand for hits; – = inactive; ? = inconclusive; · = not tested or not shown. Hits are enriched below; roughly 1.9% of the tested compounds scored in any of these assays.
SMILES,ABHD5-PLIN5 inh,Rin1-Abl PPI inh,NadD block,Rpn11 inh,XiGFP reactiv,ABHD5 PLIN5 conf,HNF4 counter
COc1cc(/C=C/[N+](=O)[O-])ccc1OC(=O)c1cc2ccccc2oc1=O,28,–,–,–,–,78,97
CCN(CC)c1c([N+](=O)[O-])c(=O)n(C)c2ccccc12,–,–,–,–,–,·,·
COc1ccc(C(NC(=O)/C=C/c2ccco2)c2ccc(OC)cc2)cc1,25,–,–,–,–,66,46
CCOC(=O)N1CCN(Cc2c(O)ccc3ccccc23)CC1,27,–,–,–,–,51,89
CC(C)CC#Cc1ccc([C@@H]2[C@H](CO)N3C(=O)CN(S(C)(=O)=O)C[C@@H]23)cc1,·,·,·,·,–,·,·
Cc1cccc(C(=O)N2CCCCCC2)c1[N+](=O)[O-],74,–,–,–,–,–,–
CCOc1cccc(CNCCO)c1OCc1ccc(Cl)cc1,–,–,–,–,–,·,·
COc1c(Br)cc(Br)cc1/C=N/NC(=O)c1ccncc1,–,–,–,–,–,·,·
C[C@H]1CN([C@@H](C)CO)S(=O)(=O)c2ccc(C#Cc3cccc(F)c3)cc2O[C@H]1CN(C)S(=O)(=O)c1ccccc1F,·,·,·,·,–,·,·
CC(C)N1C/C(=C/c2ccsc2)C(=O)/C(=C/c2ccsc2)C1,28,–,–,–,–,85,78
COc1ccc(NC(=O)N(C)C[C@@H]2Oc3ncc(C#CCC(C)C)cc3C(=O)N([C@@H](C)CO)C[C@H]2C)cc1,·,·,·,·,–,·,·
COc1ccc2[nH]c3c(c2c1)CCNC3=O,–,–,–,–,–,·,·
CCCC(=O)Nc1ccc2c(c1)C(=O)N(C)C[C@@H](OC)[C@@H](C)CN(Cc1ccncc1)[C@H](C)CO2,·,·,·,·,–,·,·
O=C(C=Cc1ccccc1Cl)c1ccccc1,36.7,–,–,–,–,88.2,70.9
NC(=O)CCN1CCN(CCOC2Cc3cc(Cl)ccc3Sc3ccccc32)CC1 (stereo unspecified),25,–,–,–,·,22,–
O=C1C(F)=CC(COC(c2ccccc2)(c2ccccc2)c2ccccc2)OC1n1cc(F)c(=O)[nH]c1=O (stereo unspecified),42,–,51,–,–,101,97
COCCCN1CCN(C2Cc3ccccc3Sc3ccc(Cl)cc32)CC1 (stereo unspecified),25,–,–,–,–,–,–
CN(C)C(=O)[C@H]1[C@H](CO)[C@H]2Cn3c(ccc(-c4cccc(F)c4)c3=O)[C@H]2N1C(=O)c1ccccn1,·,·,·,·,–,·,·
COc1cc(/C=C/C(=O)c2ccccc2O)cc(OC)c1OC,52.0,–,–,–,·,89.6,84.1
CSc1nc2ccccc2cc1/C=C(\C#N)c1cccc(C)c1,49,–,–,–,·,–,–
CCC(=O)NC1=C(Cl)C(=O)C(NC(=O)CC)=C(Cl)C1=O,45,–,–,–,–,101,103
CC(C)(C)C(=O)Nc1ccc(/C=C/C(=O)c2ccco2)cc1,37,–,–,–,–,61,44
O=C(CSc1ncn[nH]1)c1cccc([N+](=O)[O-])c1,34.5,–,–,–,–,–,26.2
O=C1c2cccc3cccc(c23)C(=O)N1CC1CCN(CC(O)COc2ccc3ccccc3c2)CC1 (stereo unspecified),26,–,–,–,–,–,–
COc1ccc(NC(=O)N(C)C[C@@H]2Oc3ccc(NC(=O)Cn4cnnn4)cc3C(=O)N([C@@H](C)CO)C[C@H]2C)cc1,·,·,·,·,–,·,·
SMILES,ABHD5-PLIN5 inh,Rin1-Abl PPI inh,NadD block,Rpn11 inh,XiGFP reactiv,ABHD5 PLIN5 conf,HNF4 counter
CCOC(=O)c1cc2c(=O)n3ccccc3nc2n(Cc2ccco2)c1=NC(=O)c1cccnc1,–,–,–,–,·,·,·
COc1ccc(-c2cnc3c(c2)C(=O)N([C@H](C)CO)C[C@H](C)[C@H](CN(C)S(=O)(=O)c2ccc(OC)cc2)O3)cc1,·,·,·,·,–,·,·
O=C(CCCSc1ccccc1)Nc1nc(-c2ccco2)c(-c2ccco2)s1,–,–,–,–,–,·,·
COc1ccc(/C=C/C(=O)c2cc3cccc(OC)c3oc2=O)cc1,37.5,–,–,–,–,64.1,52.9
CC(C)CC1Nc2ncnc(N3CCCCC3)c2N(Cc2ccccc2)C1=O (stereo unspecified),–,–,–,–,·,·,·
CNC[C@@H]1Oc2ccc(NC(=O)CCN3CCOCC3)cc2C(=O)N([C@H](C)CO)C[C@H]1C,·,·,·,·,–,·,·
COCC(=O)N(C)C[C@H]1Oc2ncc(-c3ccccc3F)cc2C(=O)N([C@@H](C)CO)C[C@@H]1C,·,·,·,·,–,·,·
O=C(NCc1ccco1)c1ccccc1-c1ccccc1,–,–,–,–,·,·,·

# Screening results as filed in PubChem.
